Bioassay records: PubChem, Sanford-Burnham Center for Chemical Genomics
APJ antagonist – antagonists of human APJ apelin receptor; P35414; CHO-K1 APJ beta-arrestin complementation, luminescence; inhibition, % at 20 µM; 330,000 compounds, 0.32% hits;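 active = inhibition above about 40% at 20 µM, limit read from the data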;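 also: cells challenged with 10 nM apelin-13 agonist together with compound; plate controls were apelin-13 plus DMSO wells for no effect and DMSO wells lacking apelin-13 for full effect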
CCR6 antag – CCR6 (human) receptor antagonism; P51684; CHO-K1 CCR6 PathHunter beta-arrestin, luminescence, CCL20-stimulated; inhibition, % at 20 µM; 340,000 compounds, 0.49% hits; AID 493098;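 active = compounds whose inhibition of the agonist-driven luminescence signal at 20 µM reaches about 50%, limit read from the data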;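 also: cells stimulated with CCL20 at 14 nM final; plate controls were DMSO with CCL20 for no effect and DMSO without agonist for full effect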
Target sequence (P51684 whole entry, looked up): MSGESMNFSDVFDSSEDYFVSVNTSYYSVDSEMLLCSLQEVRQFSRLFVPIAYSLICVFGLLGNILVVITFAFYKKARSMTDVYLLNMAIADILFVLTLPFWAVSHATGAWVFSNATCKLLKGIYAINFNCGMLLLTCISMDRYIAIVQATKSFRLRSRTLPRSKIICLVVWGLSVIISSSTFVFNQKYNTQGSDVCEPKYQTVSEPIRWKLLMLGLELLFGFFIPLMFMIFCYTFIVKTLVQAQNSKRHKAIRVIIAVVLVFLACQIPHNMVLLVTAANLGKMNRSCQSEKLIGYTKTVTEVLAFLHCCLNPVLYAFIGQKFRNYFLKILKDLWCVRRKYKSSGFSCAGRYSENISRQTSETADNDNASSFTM
EBI2 block – blocks human EBI2 receptor beta-arrestin signaling | P32249 | EBI2 beta-arrestin recruitment, luminescence, 7a,25-OHC stimulated | inhibition, % at 5 µM | 360,000 compounds, 0.81% hits; in the data active = inhibition above about 38%;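 also: enzyme fragment complementation signal reports receptor beta-arrestin coupling in cells; 0% = agonist plus DMSO wells and 100% = wells without agonist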
CXCR6 block – blocks human CXCR6 beta-arrestin recruitment; CHO-K1 PathHunter CXCR6 beta-arrestin, luminescence; inhibition, % at 20 µM; 360,000 compounds, 0.36% hits; in the data active = inhibition above about 34%, passing the limit was not always enough;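 also: antagonist mode with CXCL16 agonist at 10 nM final; 0% = 10 nM CXCL16 with DMSO and 100% = unstimulated wells without agonist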
Target sequence (O00574 whole entry, looked up): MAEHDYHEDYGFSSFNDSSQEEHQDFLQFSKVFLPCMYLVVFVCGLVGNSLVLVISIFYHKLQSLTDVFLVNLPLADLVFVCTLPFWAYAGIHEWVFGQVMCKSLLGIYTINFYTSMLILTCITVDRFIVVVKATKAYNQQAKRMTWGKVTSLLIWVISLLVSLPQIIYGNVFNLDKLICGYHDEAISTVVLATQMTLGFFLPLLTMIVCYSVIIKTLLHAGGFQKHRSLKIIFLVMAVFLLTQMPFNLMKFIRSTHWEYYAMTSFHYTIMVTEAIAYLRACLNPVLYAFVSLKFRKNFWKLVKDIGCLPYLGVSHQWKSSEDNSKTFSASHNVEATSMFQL
APJ ag – activates the human apelin receptor APJ; 330,000 compounds, 0.11% hits; P35414; CHO-K1 APJ PathHunter beta-arrestin, luminescence; 0% DMSO wells, 100% apelin; activation, % at 20 µM;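 active = activation more than six SD over the plate average, tested at 20 µM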;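 also: 0% = DMSO alone and 100% = apelin-13 at 10 nM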
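Test system: CHO-K1 APJ beta-arrestin complementation cell line | Compound: Single test compound dose, 20 µM final, 1% DMSO | Incubation: Compound 90 min 25 °C, reagent 1 h | Measured by: beta-gal luminescence | Read-out basis: APJ–arrestin association signal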
EBI2 conf – EBI2 (human) antagonism, single concentration confirmation; AID 651997; inhibition, % at 5 µM; EBI2 beta-arrestin luminescence, 7a,25-OHC antagonism; shares compounds with EBI2 block; 2,400 compounds, 29% hits;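 active = inhibition of at least 50%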
EBI2 ag – EBI2 agonism counter-screen. EBI2-expressing cells, agonist mode, luminescence, 60 min; 0% vehicle, 100% 7α,25-dihydroxycholesterol control. 2,400 tested, under 10 active. shares compounds with EBI2 block. AID 652000. activation, % at 5 µM;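 active = activation of at least 50%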
bGal counter – inhibits E. coli beta-galactosidase, counter-screen for EBI2 antagonists; shares compounds with EBI2 block; purified beta-galactosidase, luminescent Galacton Star, 15 min; inhibition, % at 5 µM; 2,400 compounds, 1% hits; AID 652176;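 active = replicate-average signal at least 3 plate SD below neutral wells, shown as high inhibition, flagging enzyme-inhibiting false positives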;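 also: 0% = DMSO wells with enzyme and 100% = wells lacking enzyme; higher means stronger loss of beta-gal luminescence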
Numbers without * were called inactive; nt = not tested or not shown. The list is not random: actives were taken first. Their share in the collection is about 1.5%.

SMILES	APJ antagonist	CCR6 antag	EBI2 block	CXCR6 block	APJ ag	EBI2 conf	EBI2 ag	bGal counter
COc1cc(/C=C2\SC(N)=NC2=O)cc(Cl)c1O	11.9	7.7	-5.1	12.1	-2.6	nt	nt	nt
Cc1ccc(OCC(=O)c2ccc3c(c2)CCCC3)cc1C	10.2	18.5	41.9	-2.1	-3.4	nt	nt	nt
C#CCOCCOCCOCCNc1nc(N2CCN(C(=O)CCCCCCCCCCNC(=O)Cn3cc(CCCCCN)nn3)CC2)nc(N2CCN(C(=O)CCCCCCCCCCNC(=O)[C@H]([C@@H](C)CC)n3cc(CCCCN=C(N)N)nn3)CC2)n1	22.2	-27.2	-7.3	39.8	17.0	nt	nt	nt
Cc1cc(C)c(S(=O)(=O)Nc2ccccc2-c2ccccc2)c(C)c1	-6.6	28.6	57.1*	-0.6	-2.5	27.9	-0.2	7.4
O=C(Nc1nc2ccccc2s1)c1cnccn1	19.9	7.1	-4.9	-0.5	-7.3	nt	nt	nt
CCN(CC(=O)NCc1ccc(F)cc1)C(=O)/C=C/c1ccc(OC)cc1	12.0	0.8	62.1*	2.2	2.1	57.1*	0.0	8.5
CCc1noc(C)c1C(=O)Nc1ccc(S(=O)(=O)N2CCC(C)CC2)cc1	12.5	4.7	5.4	-7.7	-3.9	nt	nt	nt
Cc1noc(C)c1C(=O)N1CCN(C(=O)c2sc3cc(Cl)ccc3c2Cl)CC1	0.3	8.4	42.4*	-0.1	-4.0	14.5	-1.3	-8.3
CCOC(=O)c1ccccc1NC(=O)CSc1nnc(Cc2cccn2C)n1-c1ccc(C)cc1	2.9	16.0	54.4*	-4.9	-2.4	29.1	-0.7	-10.2
Cc1ccc(NC(=O)CCC(=O)OCC(=O)c2ccc(Oc3ccc([N+](=O)[O-])cc3)cc2)cc1	12.1	7.5	6.3	6.0	-3.1	nt	nt	nt
CC1CCCCN1C(=S)Nc1ccc(OC(F)F)cc1 (configuration not stated)	-8.7	-3.2	50.0*	13.6	-1.2	0.8	-1.2	-14.4
COc1ccc(-c2cc3nc(-c4ccccc4)cc(N4CCN(C(C)=O)CC4)n3n2)cc1	nt	nt	45.6*	-0.1	nt	48.0	0.9	3.1
CCOC(=O)C1CCN(C(=O)c2cc3cc(F)ccc3[nH]2)CC1	-26.7	8.3	62.1*	3.5	-2.9	41.3	2.8	-0.3
O=C(NCc1ccccc1)c1cc(=O)nc2sc(-c3ccccc3)nn12	nt	12.8	43.7*	0.3	nt	26.3	-1.1	-8.7
COc1ccc(CCC(=O)N2CCN(S(=O)(=O)c3cccc(Cl)c3)CC2)cc1	12.5	11.5	71.9*	-1.9	-4.4	47.1	-0.4	-17.4
Cc1ccc(-n2nnnc2-c2cnc3ccc(Cl)cc3c2-c2ccccc2)cc1	-3.5	13.7	14.7	3.9	-4.6	nt	nt	nt
Cc1cc(C)c(S(=O)(=O)NCC(=O)NCc2ccccn2)c(C)c1	3.6	1.2	-9.8	9.1	-3.7	nt	nt	nt
O=C(CSc1nc2ccc(Nc3nc(N4CCOCC4)nc(N4CCOCC4)n3)cc2s1)Nc1ccccc1Cl	-30.1	-2.5	9.5	-6.4	2.7	nt	nt	nt
Cc1ccc(C(C)C)c(OCc2ccc(C(=O)N/N=C/c3ccc(C(=O)O)cc3)cc2)c1	-5.2	7.7	40.0*	-2.7	-2.2	8.5	-0.3	7.8
Cn1cc(C(C[N+](=O)[O-])c2ccccc2)c2ccccc21 (configuration not stated)	-4.8	17.6	2.2	-0.8	-0.8	nt	nt	nt
Cc1ccc(NC(=O)Cc2nnc(SCC(=O)NC3=NCCS3)n2C)cc1	10.8	3.6	-9.7	-1.0	-2.7	nt	nt	nt
OC(COc1ccccc1)CN1CCN(C(c2ccccc2)c2ccccc2)CC1 (configuration not stated)	-0.8	3.9	59.5*	5.4	0.3	22.0	-0.4	-7.9
Cn1cccc1Cc1nnc(SCC(=O)Nc2cccc(F)c2)n1CCc1ccccc1	15.8	0.9	44.8*	7.0	-1.4	38.5	-1.8	-7.5
O=C1c2ccccc2NC(c2ccc(O)cc2)N1c1ccccc1 (configuration not stated)	-0.3	8.4	5.3	-1.6	-3.5	nt	nt	nt
O=C(/C=C/c1ccco1)N1CCN(C/C=C/c2ccccc2)CC1	-18.0	10.7	63.4*	12.3	0.1	31.8	0.7	2.4
SMILES	APJ antagonist	CCR6 antag	EBI2 block	CXCR6 block	APJ ag	EBI2 conf	EBI2 ag	bGal counter
CCCCNC(=O)C(c1ccc(OCC(=O)OC)c(C(=O)OC)c1)N(CCc1c[nH]c2ccccc12)C(=O)CCCCCN1C(=O)NC(c2ccc(-c3ccccc3)cc2)C(C(=O)OCc2ccccc2)=C1C (configuration not stated)	-4.1	nt	nt	nt	-2.0	nt	nt	nt
CCCCn1c2ccccc2c2nnc(SCCN3CCCCC3)nc21	-20.7	14.8	49.0*	12.9	-0.4	13.1	-2.2	-10.9
Cc1cc(C(=O)N2CCC(Cc3ccccc3)CC2)ccc1[N+](=O)[O-]	-6.6	3.7	63.7*	7.8	-3.0	43.4	1.3	4.6
CCOC(=O)c1cnc(SCC(=O)Nc2cc(C(F)(F)F)ccc2N2CCOCC2)nc1N	2.3	30.8	85.0*	-12.5	1.4	86.3*	2.8	4.6
Cc1ccc(-c2noc(CSc3nnc(Cc4ccccc4)n3-c3ccc(Cl)cc3)n2)cc1	6.5	21.1	15.4	18.8	-6.8	nt	nt	nt
COC(=O)c1ccc(C(=O)NC2CCCc3c2cnn3-c2cc(F)cc(F)c2)nc1 (configuration not stated)	-4.7	10.5	2.1	-9.5	9.0	nt	nt	nt
Cc1cc2nc(-c3ccc(SCC(=O)Nc4nccs4)nc3)[nH]c2cc1C	nt	8.2	54.6*	-7.0	nt	45.0	-0.3	-11.4
CCc1ccc(/C=C\C(=O)N2CCCC2)cc1	6.8	-1.1	46.8*	12.5	-3.7	21.2	-2.0	-8.3
CNC(=O)c1nc[nH]c1C(=O)NC	4.8	1.5	-2.7	-8.0	0.9	nt	nt	nt
O=C(/C=C/c1ccco1)N1CCN(S(=O)(=O)/C=C/c2ccccc2)CC1	-24.9	-1.2	79.1*	-1.5	3.4	48.3	2.5	2.0
Cc1ccccc1OCC(=O)N/N=C/c1cc2ccccc2nc1Cl	-8.8	10.5	30.0	-17.1	5.1	nt	nt	nt
Cc1ccccc1-n1c(C)cc(/C=C(\C#N)C(=O)NCC2CCCO2)c1C (configuration not stated)	8.8	-7.4	9.5	10.5	-2.6	nt	nt	nt
COc1ccc(/C=C2/C(=O)N(c3ccccc3)N=C2C)cc1	11.7	10.0	-0.3	1.8	2.4	nt	nt	nt
COc1cc(-c2nc3ccc(C)cn3c2NCc2ccccc2)ccc1SC1CCCCC1	-23.6	34.8	72.1*	15.0	0.3	55.0*	1.9	-0.6
C=CCOc1ccc(/C=C/C(=O)OCc2csc(CC(=O)Nc3ccccc3C)n2)cc1	-45.9	11.8	-11.8	5.7	2.9	nt	nt	nt
